Laboratory results as given in ChEMBL document CHEMBL4020704, “Metabolite diversification by cultivation of the endophytic fungus Dothideomycete sp. in halogen containing media: Cultivation of terrestrial fungus in seawater” (Bioorg Med Chem, 2017).
≈ marks a conversion by molar mass, not a printed value. Calls of active or inactive are those of the source. The calls are words filed in the database; no cut-off is given here.

Legend:
Bacillus cereus = assay: Antibacterial activity against Bacillus cereus after 20 hrs by broth microdilution method; format: functional
How it was run: (§1)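 Compounds dissolved in DMSO and two-fold serially diluted in 96-well plates, with final DMSO ≤0.5% (v/v). Inocula prepared in normal saline and adjusted to 0.5 McFarland turbidity. Plates incubated at 36 °C for 20 h, then absorbance read at 600 nm. MIC taken as the lowest concentration inhibiting growth.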

Staphylococcus aureus = assay: Antibacterial activity against Staphylococcus aureus after 20 hrs by broth microdilution method; format: functional; how it was run: as §1
[1] = system: Staphylococcus epidermidis; assay: Antibacterial activity against Staphylococcus epidermidis after 20 hrs by broth microdilution method; format: functional; how it was run: as §1
Enterococcus faecalis = assay: Antibacterial activity against Enterococcus faecalis after 20 hrs by broth microdilution method; format: functional; how it was run: as §1
Escherichia coli = assay: Antibacterial activity against Escherichia coli after 20 hrs by broth microdilution method; format: functional; how it was run: as §1
Pseudomonas aeruginosa = assay: Antibacterial activity against Pseudomonas aeruginosa after 20 hrs by broth microdilution method; format: functional; how it was run: as §1
Salmonella typhimurium = assay: Antibacterial activity against Salmonella typhimurium after 20 hrs by broth microdilution method; format: functional; conditions: Salmonella enterica subsp. enterica serovar Typhimurium; how it was run: as §1
Shigella flexneri = assay: Antibacterial activity against Shigella flexneri after 20 hrs by broth microdilution method; format: functional; how it was run: as §1
HuCC-A1 = assay: Cytotoxic activity against human HuCCa1 cells by MTT assay; format: functional, cell-based
How it was run: (§2)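 Adherent cancer cell lines, viability read by MTT assay. Doxorubicin served as reference drug for A549, HepG2 and HuCCA-1, and etoposide also for HepG2. IC50 determined.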

HepG2 = assay: Cytotoxic activity against human HepG2 cells by MTT assay; format: functional, cell-based; how it was run: as §2
MOLT-3 = assay: Cytotoxic activity against human MOLT3 cells by XTT assay; format: functional, cell-based
How it was run: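 Non-adherent MOLT-3 leukemia cells, viability read by XTT assay. Etoposide served as reference drug. IC50 determined.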

| SMILES | MIC (Bacillus cereus) [µg/mL] | MIC (Staphylococcus aureus) [µg/mL] | MIC [1] [µg/mL] | Activity (Bacillus cereus) | Activity (Staphylococcus aureus) | Activity [1] | Activity (Enterococcus faecalis) | Activity (Escherichia coli) | Activity (Pseudomonas aeruginosa) | Activity (Salmonella typhimurium) | Activity (Shigella flexneri) | Activity (HuCC-A1) | Activity (HepG2) | Activity (MOLT-3) | IC50 (HuCC-A1) [µg/mL] | IC50 (HepG2) [µg/mL] | IC50 (MOLT-3) [µg/mL] |
| --- | --- | --- | --- | --- | --- | --- | --- | --- | --- | --- | --- | --- | --- | --- | --- | --- | --- |
| CN(C)[C@@H]1C(O)=C(C(N)=O)C(=O)[C@@]2(O)C(O)=C3C(=O)c4c(O)cccc4[C@@](C)(O)[C@H]3C[C@@H]12 [TETRACYCLINE] | 6.25 (≈ 14.1 µM) | 0.78 (≈ 1.76 µM) | 1.56 (≈ 3.51 µM) |  |  |  |  |  |  |  |  |  |  |  |  |  |  |
| CC1=CC2=C(CC(C)C(=O)C[C@H](C)O)C(=O)[C@](C)(O)[C@@H](O)C2=CO1 (stereo partly drawn) |  |  |  | inactive | inactive | inactive | inactive | inactive | inactive | inactive | inactive | inactive | inactive | inactive |  |  |  |
| COc1cccc2c1C(=O)c1c(O)c3c(c(O)c1C2=O)C[C@@](O)(C(=O)CO)C[C@@H]3O[C@H]1C[C@H](N)[C@H](O)[C@H](C)O1 [DOXORUBICIN] |  |  |  |  |  |  |  |  |  |  |  |  |  |  | 0.33 (≈ 0.607 µM) |  |  |
| C/C(=C\C=C\[C@H](O)[C@@H](C)O)[C@H](O)[C@H](C)C(=O)O[C@H]1C[C@H](CO)C[C@@H]2C=C[C@H](C)[C@](C)(C(=O)CCO)[C@@H]12 |  |  |  | inactive | inactive | inactive | inactive | inactive | inactive | inactive | inactive | inactive | inactive | inactive |  |  |  |
| CC1=CC2=C(C[C@H](C)C3=CC(=O)CC(C)O3)C(=O)[C@](C)(O)[C@@H](O)C2=CO1 (stereo partly drawn) |  |  |  | inactive | inactive | inactive | inactive | inactive | inactive | inactive | inactive | inactive | inactive | inactive |  |  |  |
| O=C(N[C@H](CO)[C@H](O)c1ccc([N+](=O)[O-])cc1)C(Cl)Cl [CHLORAMPHENICOL] | 0.78 (≈ 2.41 µM) | 0.78 (≈ 2.41 µM) | 0.78 (≈ 2.41 µM) |  |  |  |  |  |  |  |  |  |  |  |  |  |  |
| CC1=CC2=C(C[C@@H](C)C3=CC(=O)CC(C)O3)C(=O)[C@](C)(O)[C@@H](O)C2=CO1 (stereo partly drawn) |  |  |  | inactive | inactive | inactive | inactive | inactive | inactive | inactive | inactive | inactive | inactive | inactive |  |  |  |
| CO[C@@H](/C=C/C=C(\C)[C@H](O)[C@H](C)C(=O)O[C@H]1C[C@H](C)C[C@@H]2C=C[C@H](C)[C@](C)(C(=O)[C@H](O)CO)[C@@H]12)[C@@H](C)O | 100 (≈ 191 µM) | 100 (≈ 191 µM) | 100 (≈ 191 µM) |  |  |  | inactive | inactive | inactive | inactive | inactive | inactive | inactive | inactive |  |  |  |
| CO[C@@H](/C=C/C=C(\C)[C@H](O)[C@H](C)C(=O)O[C@H]1C[C@H](C)C[C@@H]2C=C[C@H](C)[C@](C)(C(=O)[C@H](O)CO)[C@@H]12)[C@H](C)O |  |  |  | inactive | inactive | inactive | inactive | inactive | inactive | inactive | inactive | inactive | inactive | inactive |  |  |  |
| C[C@H]1C=C[C@H]2C[C@@](O)(CO)CC[C@@H]2[C@@]1(C)C(=O)CCO |  |  |  | inactive | inactive | inactive | inactive | inactive | inactive | inactive | inactive | inactive | inactive | inactive |  |  |  |
| COc1cc([C@@H]2c3cc4c(cc3[C@@H](O[C@@H]3O[C@@H]5CO[C@@H](C)O[C@H]5[C@H](O)[C@H]3O)[C@H]3COC(=O)[C@H]23)OCO4)cc(OC)c1O [ETOPOSIDE] |  |  |  |  |  |  |  |  |  |  |  |  |  |  |  | 24.3 (≈ 41.3 µM) | 0.04 (≈ 0.068 µM) |
| C/C(=C\C=C\[C@H](O)[C@H](C)O)[C@H](O)[C@H](C)C(=O)O[C@H]1C[C@H](C)C[C@@H]2C=C[C@H](C)[C@](C)(C(=O)[C@H](O)CO)[C@@H]12 |  |  |  | inactive | inactive | inactive | inactive | inactive | inactive | inactive | inactive | inactive | inactive | inactive |  |  |  |
| C[C@H]1C=C[C@H]2C[C@@H](CO)C[C@H](O)[C@@H]2[C@@]1(C)C(=O)[C@H](O)CO |  |  |  | inactive | inactive | inactive | inactive | inactive | inactive | inactive | inactive | inactive | inactive | inactive |  |  |  |
